A short description of data set [1]: Cytotoxicity against chinese hamster V79 cells assessed as survival fraction under normoxic condition at 20 uM after 7 days by crystal violet staining relative to control. To be noted: read-out: Activity. The class given is cell-based, Cricetulus griseus. A digest of the protocol:
(§1)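 V79 suspension cultures were set at 2 × 10^4 cells/mL in EMEM with 10% FBS and 10 mM HEPES, under aerobic or hypoxic gassing. Compound at 20 µM was added 30 min after gassing began, in duplicate flasks, with a DMSO negative control. After 2 h the cells were replated (10^2–10^3 cells) for 7 days at 37 °C. Colonies of >64 cells were counted after crystal violet staining. SF = PEtreated/PEcontrol × 100; values are means of two experiments.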

Data set [2] in a line: Cytotoxicity against chinese hamster V79 cells assessed as survival fraction under hypoxic condition at 20 uM after 7 days by crystal violet staining relative to control. Type of data set: cell-based, Cricetulus griseus. To be noted: read-out: Activity. In short, it runs like this: as §1
For data set [3], the system named is Calf thymus DNA. Kind of data set: Binding affinity to calf thymus DNA assessed as ratio of final absorbance area to the absorbance at 100 uM after 24 hrs by UV spectrophotometer analysis relative to control. Type of data set: nucleic-acid assay. Particulars: Bos taurus. A digest of the protocol: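 Calf thymus DNA was stirred 24 h at 4 °C in 10 mM Tris–HCl pH 7.4, then diluted. Compound at 10^-4 M (≤5% solvent) was diluted in water to 2 × 10^-5 M. This was mixed 1:1 by volume with the DNA solution and rotated 24 h. UV spectra were taken at 20 °C. The ratio is the area of a 20 nm band centred on λmax at 24 h over that at 0 h (a24/a0).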

Data set [4] concerns Caco-2. As to the kind of experiment: Cytotoxicity against human Caco-2 cells assessed as induction of DNA fragmentation under oxic condition at 10 uM after 24 hrs using ethidium bromide staining by agarose gel electrophoresis. The class given is functional, cell-based. A digest of the protocol:
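Caco-2 cells were seeded at 2 × 10^6 cells/well in 100-mm plates and exposed for 24 h under oxic conditions. Chromosomal DNA was then isolated and run on a 1% agarose gel with ethidium bromide staining to visualise fragmentation. The assay was repeated on four separate occasions.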

The subject of data set [5] is Calf thymus DNA. Kind of data set: Binding affinity to calf thymus DNA assessed as change in melting temperature by UV spectrophotometer analysis. Type of data set: nucleic-acid assay. To be noted: Bos taurus. In short, it runs like this: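 Calf thymus DNA in 10 mM Tris–HCl pH 7.4 was mixed with compound at a 1:1 DNA:BPDO ratio. Thermal denaturation was followed as the change in absorbance at 260 nm with temperature, in a 1-cm cell.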

The source made the active and inactive calls. No cut-off for these calls is given here.

As to `COc1ccc2c(c1)[n+]([O-])c1c3ccccc3ccc1[n+]2[O-]`, the figures for the viability at 168 h, 20 µM in data set [1] and in data set [2] were 88% and 44%, respectively. Also, the Ratio in data set [3] came to 1.
`COc1cc(NS(C)(=O)=O)ccc1Nc1c2ccccc2nc2ccccc12`: the Ratio in data set [3] stood at 0.3.
Regarding `CN[C@@H]1C[C@H]2O[C@@](C)([C@@H]1OC)n1c3ccccc3c3c4c(c5c6ccccc6n2c5c31)C(=O)NC4`, in data set [4], the outcome was Active.
For `Nc1ccc2cc3ccc(N)cc3nc2c1`, the ΔTm (in general, the shift of the melting midpoint relative to a reference) in data set [5] was determined as 12 °C.
For `CC[n+]1c(-c2ccccc2)c2cc(N)ccc2c2ccc(N)cc21`, the Ratio in data set [3] stood at 0.5.
Take `[O-][n+]1c2ccccc2[n+]([O-])c2c3ccccc3c(O)cc21`: the viability at 168 h, 20 µM in data set [1] turned out to be 100%; in data set [2], 93%. Further, the Ratio in data set [3] worked out at 0.
For the molecule `[O-][n+]1c2ccccc2[n+]([O-])c2c3ccccc3ccc21`, the viability at 168 h, 20 µM in data set [1] amounted to 40%; in data set [2], 45%. For the same molecule, the Ratio in data set [3] amounted to 1.
In the case of `O=C1c2c(O)ccc(O)c2C(=O)c2c(NCCNCCO)ccc(NCCNCCO)c21`, the Ratio in data set [3] was 0.
In the case of `CCOc1ccc(-c2nc3cc(-c4nc5cc(N6CCN(C)CC6)ccc5[nH]4)ccc3[nH]2)cc1`, the Ratio in data set [3] amounted to 0.57.

Source of the values: ChEMBL document CHEMBL1165945, “Study of benzo[a]phenazine 7,12-dioxide as selective hypoxic cytotoxin-scaffold. Identification of aerobic-antitumoral activity through DNA fragmentation” (Bioorg Med Chem, 2010).
